Test results: ChEMBL document CHEMBL1155366, “Synthesis of novel ageladine A analogs showing more potent matrix metalloproteinase (MMP)-12 inhibitory activity than the natural product” (Bioorg Med Chem Lett, 2009)

Target: Macrophage metalloelastase (Homo sapiens, UniProt P39900)
Experiment: Inhibition of human MMP12 catalytic domain
In short: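 Human MMP-12 catalytic domain (residues 84-255) in 50 mM Tris pH 7.5, 0.05% Brij-35, 10 mM CaCl₂, 1 mM DTNB. Preincubated with inhibitor in DMSO for 20 min at RT. The chromogenic thiopeptolide substrate (1 mM stock) was then added and the mix incubated 30–80 min at 37 °C. Reaction stopped with 0.2 M EDTA (pH 8.0); color read at 405 nm.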

Chain of Macrophage metalloelastase (P39900 whole entry, the tested form may be a part): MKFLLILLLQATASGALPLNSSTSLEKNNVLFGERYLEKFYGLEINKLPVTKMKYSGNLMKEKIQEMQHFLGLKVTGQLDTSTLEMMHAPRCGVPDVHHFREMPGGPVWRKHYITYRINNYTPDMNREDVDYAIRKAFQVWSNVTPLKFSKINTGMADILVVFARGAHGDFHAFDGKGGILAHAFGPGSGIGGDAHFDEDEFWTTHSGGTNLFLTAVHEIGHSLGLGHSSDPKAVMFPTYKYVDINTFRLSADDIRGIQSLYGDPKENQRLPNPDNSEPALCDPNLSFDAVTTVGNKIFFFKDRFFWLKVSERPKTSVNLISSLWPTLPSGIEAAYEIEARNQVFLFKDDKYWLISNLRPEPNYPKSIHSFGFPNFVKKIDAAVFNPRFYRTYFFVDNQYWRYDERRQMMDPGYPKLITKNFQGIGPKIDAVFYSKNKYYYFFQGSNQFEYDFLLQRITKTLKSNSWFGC

SMILES | IC50
Nc1nc2c(-c3cc(Br)c[nH]3)nccc2[nH]1 | > 100 µM
Nc1nc2c(-c3ccc(Br)[nH]3)nccc2[nH]1 | > 100 µM
Nc1nc2c(-c3cc(Br)c(-c4ccc(-c5ccccc5)cc4)[nH]3)nccc2[nH]1 | > 100 µM
Nc1nc2c(-c3cc(Br)c(Cl)[nH]3)nccc2[nH]1 | 2.02 µM
Nc1nc2c(-c3cc(Br)c(-c4cccc(-c5ccccc5)c4)[nH]3)nccc2[nH]1 | > 100 µM
Nc1nc2c(-c3cc(Cl)c(Cl)[nH]3)nccc2[nH]1 | 5.02 µM
Nc1nc2c(-c3cc(CCc4ccccc4)c(Br)[nH]3)nccc2[nH]1 | 10.2 µM
Cc1cc(-c2nccc3[nH]c(N)nc23)[nH]c1Br | > 100 µM
Nc1nc2c(-c3cc(-c4ccccc4)c(Br)[nH]3)nccc2[nH]1 | 18.7 µM
Nc1nc2c(-c3[nH]c(Br)c(CCc4ccc(C(F)(F)F)cc4)c3Br)nccc2[nH]1 | > 100 µM
Nc1nc2c(-c3[nH]c(Br)c(CCc4cccc(C(F)(F)F)c4)c3Br)nccc2[nH]1 | > 100 µM
Nc1nc2c(-c3cc(Br)c(-c4ccccc4)[nH]3)nccc2[nH]1 | > 100 µM
Nc1nc2c(-c3[nH]c(Br)c(Cc4ccccc4)c3Br)nccc2[nH]1 | > 100 µM
Nc1nc2c(-c3[nH]c(Br)c(CCc4ccccc4)c3Br)nccc2[nH]1 | 2.99 µM
Nc1nc2c(-c3[nH]c(Br)c(CCc4ccccc4C(F)(F)F)c3Br)nccc2[nH]1 | > 100 µM
Cc1c(Br)[nH]c(-c2nccc3[nH]c(N)nc23)c1Br | 5.02 µM
Cc1[nH]c(-c2nccc3[nH]c(N)nc23)cc1Br | > 100 µM
Nc1nc2c(-c3[nH]c(Br)c(Br)c3Br)nccc2[nH]1 | 1.24 µM
Cc1[nH]c(-c2nccc3[nH]c(N)nc23)c(Br)c1Br | > 100 µM
Nc1nc2c(-c3cc(Cc4ccccc4)c(Br)[nH]3)nccc2[nH]1 | > 100 µM
Nc1nc2c(-c3[nH]c(Br)c(Br)c3CCc3ccccc3)nccc2[nH]1 | > 100 µM
Nc1nc2c(-c3cc(CCCc4ccccc4)c(Br)[nH]3)nccc2[nH]1 | > 100 µM
Nc1nc2c(-c3[nH]c(Br)c(CCCc4ccccc4)c3Br)nccc2[nH]1 | > 100 µM
